According to ChEMBL document CHEMBL1126647, “Fluorine-18-labeled progestin ketals: synthesis and target tissue uptake selectivity of potential imaging agents for receptor-positive breast tumors” (J Med Chem, 1993):

How the values were obtained:
[1] = biological target: T1, Progesterone receptor (Rattus norvegicus) (UniProt Q63449); assay: Tissue distribution in uterus 1 hr after [18F]4 injection into estrogen-primed immature rats at low dose; format: functional, tissue-based
T1 sequence (whole entry): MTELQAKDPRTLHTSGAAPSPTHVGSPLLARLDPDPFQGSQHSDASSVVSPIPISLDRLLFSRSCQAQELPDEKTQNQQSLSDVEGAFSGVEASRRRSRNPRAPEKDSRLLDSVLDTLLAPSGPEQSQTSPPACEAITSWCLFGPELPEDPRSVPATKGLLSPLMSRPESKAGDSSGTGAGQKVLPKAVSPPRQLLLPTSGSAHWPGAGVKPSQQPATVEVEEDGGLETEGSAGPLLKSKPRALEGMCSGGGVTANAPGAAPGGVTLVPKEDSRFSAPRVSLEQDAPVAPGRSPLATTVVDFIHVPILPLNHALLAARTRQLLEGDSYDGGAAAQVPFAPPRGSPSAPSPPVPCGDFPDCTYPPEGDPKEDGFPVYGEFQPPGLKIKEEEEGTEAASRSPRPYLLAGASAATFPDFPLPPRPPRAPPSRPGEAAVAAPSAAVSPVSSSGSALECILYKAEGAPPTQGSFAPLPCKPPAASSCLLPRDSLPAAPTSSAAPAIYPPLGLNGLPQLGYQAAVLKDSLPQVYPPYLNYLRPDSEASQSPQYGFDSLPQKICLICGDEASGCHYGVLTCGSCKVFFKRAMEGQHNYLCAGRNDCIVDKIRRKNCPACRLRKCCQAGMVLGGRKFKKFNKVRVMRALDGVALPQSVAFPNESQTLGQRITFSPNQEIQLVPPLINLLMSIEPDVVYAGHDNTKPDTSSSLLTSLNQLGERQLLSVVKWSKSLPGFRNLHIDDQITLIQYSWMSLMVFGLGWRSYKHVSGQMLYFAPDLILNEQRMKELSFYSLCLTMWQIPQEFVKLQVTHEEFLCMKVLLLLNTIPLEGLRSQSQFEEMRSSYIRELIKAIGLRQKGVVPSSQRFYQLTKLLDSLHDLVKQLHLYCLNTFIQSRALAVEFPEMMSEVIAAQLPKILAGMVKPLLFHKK
How it was run: (§1)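 Estrogen-primed immature female Sprague-Dawley rats (estradiol 5 μg s.c. daily ×2, used 24 h later) were given a reduced tracer dose of 30 μCi in 0.04 mL 10% ethanol/saline, tail vein iv, under ether. Decapitated at 1 h; organs weighed and gamma-counted. Results as %ID/g or uterus/tissue ratio, mean ± SD, n = 5.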

[2] = biological target: T1, Progesterone receptor (Rattus norvegicus); assay: Tissue distribution in bone 1 hr after [18F]4 injection into estrogen-primed immature rats at low dose; format: functional, tissue-based; conditions: Bone element; how it was run: as §1
[3] = biological target: T1, Progesterone receptor (Rattus norvegicus); assay: Tissue distribution in blood 1 hr after [18F]4 injection into estrogen-primed immature rats co-injected uterine uptake blocker (ORG 2058); format: functional, tissue-based
How it was run: (§2)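 Blocking group: estrogen-primed immature female Sprague-Dawley rats (estradiol 5 μg s.c. ×2 days, used 24 h later). ORG 2058 18 μg was co-injected with the tracer dose iv via tail vein, 0.2 mL injection volume in 10% ethanol/saline. Killed 1 h later; tissues weighed and gamma-counted. Results as %ID/g or ratios, mean ± SD, n = 5.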

[4] = biological target: T1, Progesterone receptor (Rattus norvegicus); assay: Tissue distribution in fat 3 hr after [18F]4 injection into estrogen-primed immature rats; format: functional, tissue-based; conditions: Adipose tissue
How it was run: (§3)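 Immature female Sprague-Dawley rats, estradiol-primed (5 μg s.c. in 20% ethanol/sunflower oil, two successive days, used 24 h later). Tracer (30 Ci/mmol) in 10% ethanol/saline was injected iv into the tail vein under ether anesthesia. Animals were decapitated 3 h postinjection; organs weighed and gamma-counted. %ID/g, mean ± SD, n = 5.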

[5] = biological target: T1, Progesterone receptor (Rattus norvegicus); assay: Tissue distribution in kidney 1 hr after [18F]4 injection into estrogen-primed immature rats at low dose; format: functional, tissue-based; how it was run: as §1
[6] = biological target: T1, Progesterone receptor (Rattus norvegicus); assay: Tissue distribution in uterus/blood 1 hr after [18F]4 injection into estrogen-primed immature rats co-injected with uterine uptake blocker (ORG 2058); format: functional, tissue-based; how it was run: as §2
[7] = biological target: T1, Progesterone receptor (Rattus norvegicus); assay: Tissue distribution in kidney 3 hr after [18F]4 injection into estrogen-primed immature rats; format: functional, tissue-based; how it was run: as §3
[8] = biological target: T1, Progesterone receptor (Rattus norvegicus); assay: Tissue distribution in liver 1 hr after [18F]4 injection into estrogen-primed immature rats co-injected with uterine uptake blocker (ORG 2058); format: functional, tissue-based; how it was run: as §2
[9] = biological target: T1, Progesterone receptor (Rattus norvegicus); assay: Tissue distribution in ovaries 3 hr after [18F]4 injection into estrogen-primed immature rats; format: functional, tissue-based; conditions: Female gonad; how it was run: as §3
[10] = biological target: T1, Progesterone receptor (Rattus norvegicus); assay: Tissue distribution in uterus 3 hr after [18F]4 injection into estrogen-primed immature rats; format: functional, tissue-based; how it was run: as §3
[11] = biological target: T1, Progesterone receptor (Rattus norvegicus); assay: Tissue distribution in uterus 1 hr after [18F]4 injection into estrogen-primed immature rats at normal dose; format: functional, tissue-based
How it was run: (§4)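 Female Sprague-Dawley rats, 23 days old, primed with estradiol 5 μg s.c. in 20% ethanol/sunflower oil on two days and used 24 h later. Under ether, they received 51 μCi tracer (30 Ci/mmol) iv via the tail vein in 0.1 mL 10% ethanol/saline. Killed by decapitation at 1 h; tissues weighed and gamma-counted. Results as %ID/g or tissue ratios, mean ± SD, n = 5.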

[12] = biological target: T1, Progesterone receptor (Rattus norvegicus); assay: Tissue distribution in brain 1 hr after [18F]-4 injection into estrogen-primed immature rats at low dose; format: functional, tissue-based; how it was run: as §1
[13] = biological target: T1, Progesterone receptor (Rattus norvegicus); assay: Tissue distribution in uterus/muscle 1 hr after [18F]4 injection into estrogen-primed immature rats at normal dose; format: functional, tissue-based; how it was run: as §4
[14] = biological target: T1, Progesterone receptor (Rattus norvegicus); assay: Tissue distribution in muscle 1 hr after [18F]4 injection into estrogen-primed immature rats at low dose; format: functional, tissue-based; how it was run: as §1
[15] = biological target: T1, Progesterone receptor (Rattus norvegicus); assay: Tissue distribution in lung 3 hr after [18F]4 injection into estrogen-primed immature rats; format: functional, tissue-based; how it was run: as §3
[16] = biological target: T1, Progesterone receptor (Rattus norvegicus); assay: Tissue distribution in fat 1 hr after [18F]4 injection into estrogen-primed immature rats co-injected with uterine uptake blocker (ORG 2058); format: functional, tissue-based; conditions: Adipose tissue; how it was run: as §2
[17] = biological target: T1, Progesterone receptor (Rattus norvegicus); assay: Tissue distribution in uterus/muscle 1 hr after [18F]4 injection into estrogen-primed immature rats co-injected ORG 2058 (uterine uptake blocker); format: functional, tissue-based; how it was run: as §2
[18] = Partition coefficient (logP); format: physicochemical; conditions: octanol/water
How it was run: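 Octanol/water partition measured as log P by the Minick method. For some reference progestins, log P was also measured by shake flask.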

[19] = biological target: T1, Progesterone receptor (Rattus norvegicus); assay: Tissue distribution in lung 1 hr after [18F]4 injection into estrogen-primed immature rats co-injected with uterine uptake blocker (ORG 2058); format: functional, tissue-based; how it was run: as §2
[20] = biological target: T1, Progesterone receptor (Rattus norvegicus); assay: Tissue distribution in bone 1 hr after [18F]-4 injection into estrogen-primed immature rats co-injected with uterine uptake blocker (ORG 2058); format: functional, tissue-based; conditions: Bone element; how it was run: as §2
[21] = biological target: T1, Progesterone receptor (Rattus norvegicus); assay: Tissue distribution in uterus/blood 1 hr after [18F]4 injection into estrogen-primed immature rats at low dose; format: functional, tissue-based; how it was run: as §1
[22] = biological target: T1, Progesterone receptor (Rattus norvegicus); assay: Tissue distribution in brain 1 hr after [18F]-4 injection into estrogen-primed immature rats co-injected with uterine uptake blocker (ORG 2058); format: functional, tissue-based; how it was run: as §2
[23] = biological target: T1, Progesterone receptor (Rattus norvegicus); assay: Tissue distribution in ovaries 1 hr after [18F]4 injection into estrogen-primed immature rats co-injected with uterine uptake blocker (ORG2058); format: functional, tissue-based; conditions: Female gonad; how it was run: as §2
[24] = biological target: T1, Progesterone receptor (Rattus norvegicus); assay: Tissue distribution in blood 1 hr after [18F]4 injection into estrogen-primed immature rats at normal dose; format: functional, tissue-based; how it was run: as §4
[25] = biological target: T1, Progesterone receptor (Rattus norvegicus); assay: Tissue distribution in lung 1 hr after [18F]4 injection into estrogen-primed immature rats at normal dose; format: functional, tissue-based; how it was run: as §4
[26] = biological target: T1, Progesterone receptor (Rattus norvegicus); assay: Relative binding affinity for progesterone receptor compared to R5020

| SMILES | Injected dose/g [1] | Injected dose/g [2] | Injected dose/g [3] | Injected dose/g [4] | Injected dose/g [5] | uterus/blood ratio [6] | Injected dose/g [7] | Injected dose/g [8] | Injected dose/g [9] | Injected dose/g [10] | Injected dose/g [11] | Injected dose/g [12] | uterus/muscle ratio [13] | Injected dose/g [14] | Injected dose/g [15] | Injected dose/g [16] | uterus/muscle ratio [17] | logP [18] | Injected dose/g [19] | Injected dose/g [20] | other results |
| --- | --- | --- | --- | --- | --- | --- | --- | --- | --- | --- | --- | --- | --- | --- | --- | --- | --- | --- | --- | --- | --- |
| CC(=O)[C@@]12O[C@](C)(c3ccc(F)cc3)O[C@@H]1CC1C3CCC4=CC(=O)CC[C@]4(C)C3CC[C@@]12C (some centres not stated) | 3.3% | 1.77% | 0.43% | 5.06% | 2.27% | 3.06 | 1.47% | 3.16% | 2.19% | 2.13% | 3.08% | 0.57% | 3.85 | 0.82% | 0.91% | 3.77% | 1.69 | 5.71 | 1.26% | 1.44% | uterus/blood ratio [21]: 6.34; Injected dose/g [22]: 0.55%; Injected dose/g [23]: 2.29%; Injected dose/g [24]: 0.47%; Injected dose/g [25]: 1.3%; relative binding affinity (RBA) [26]: 53 |
| C[C@@]1(c2ccc(F)cc2)O[C@@H]2CC3C4CCC5=CC(=O)CC[C@@H]5C4CC[C@]3(C)[C@]2(C(=O)CO)O1 (some centres not stated) | 4.06% | 0.68% | 0.23% | 1.64% | 1.57% | 3.69 | 0.45% | 3.56% | 1.78% | 3.86% | 3.65% | 0.39% | 8.2 | 0.464% | 0.22% | 2.76% | 2.42 | 4.92 | 0.54% | 0.6% | uterus/blood ratio [21]: 14.5; Injected dose/g [22]: 0.28%; Injected dose/g [23]: 1.37%; Injected dose/g [24]: 0.26%; Injected dose/g [25]: 0.6%; relative binding affinity (RBA) [26]: 240 |
